Screening data (PubChem BioAssay)
ERa SRC1 inh – ERα–SRC-1 coactivator interaction inhibitors, primary screen, biochemical, TR-FRET, ERα LBD, estradiol-bound | Estrogen receptor (Homo sapiens), P03372 | TR-FRET ER-alpha LBD / SRC-1 peptide | inhibition, % at 25.6 µM | 1.7% of 86,000 active | AID 629, 2007; in the data active = inhibition above about 50%;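 also: 0% = receptor plus peptide control and 100% = peptide only without receptor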
H69AR inhibit – proliferation blockers of H69AR lung cancer cells, primary screen, cell-based, human, 86K library; H69AR lung tumor viability, ATP luminescence, 72 h; hits give low values; viability, % at 10 µM; 6% of 85,000 active;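 active = viability at or below 40%; inactive = viability above 40%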;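 also: multidrug resistant small cell line overexpressing MRP-1 efflux transporter; 100% = mean luminescence of untreated control wells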
ERb SRC1 inh – inhibitors of ERβ-SRC1 coactivator interaction, primary screen, biochemical, TR-FRET, ERβ LBD, SRC-1 peptide | Estrogen receptor beta (Homo sapiens), Q92731 | TR-FRET ER-beta LBD / SRC1-Cy5 peptide binding; receptor agonist-loaded with 1 µM estradiol | inhibition, % at 25.6 µM | 1.3% of 86,000 active;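 active = compounds whose percent inhibition of the receptor-coactivator binding signal exceeds about 50% in the single-dose screen, limit read from the data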;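 also: 0% = receptor plus peptide wells without compound and 100% = peptide-only wells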
Target sequence (Q92731 whole entry, looked up, the tested form may be a part): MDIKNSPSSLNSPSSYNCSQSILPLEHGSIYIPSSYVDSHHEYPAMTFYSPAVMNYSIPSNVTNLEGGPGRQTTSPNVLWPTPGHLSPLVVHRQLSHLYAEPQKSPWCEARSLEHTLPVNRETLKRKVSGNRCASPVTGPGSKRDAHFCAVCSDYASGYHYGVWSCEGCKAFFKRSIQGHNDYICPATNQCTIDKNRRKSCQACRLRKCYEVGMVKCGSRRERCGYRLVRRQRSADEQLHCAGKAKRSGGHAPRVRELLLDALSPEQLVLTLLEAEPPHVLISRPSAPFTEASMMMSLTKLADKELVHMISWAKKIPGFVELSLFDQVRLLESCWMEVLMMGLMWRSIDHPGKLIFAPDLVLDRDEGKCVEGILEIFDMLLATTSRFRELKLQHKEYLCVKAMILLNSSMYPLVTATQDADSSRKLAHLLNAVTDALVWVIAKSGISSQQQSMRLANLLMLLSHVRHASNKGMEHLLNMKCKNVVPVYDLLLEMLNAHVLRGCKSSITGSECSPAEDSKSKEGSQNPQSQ
Lung fibro prol – antiproliferative effect on LL 47 fibroblasts – human, LL 47 cells, CellTiter-Glo luminescence, primary screen. AID 719, 2007. 1.1% of 85,000 active. viability, % at 10 µM. LL 47 human lung fibroblast viability, ATP luminescence; hits give low values;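 active = viability at or below 50% in the single dose screen; inactive = viability above 50%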;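 also: compound exposure lasted 72 h before the ATP readout; 100% = median luminescence of untreated cell-only wells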
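Material: human lung fibroblast line LL 47, low passage; Evaluation: viability percentage against median untreated-cell control; Buffer or medium: 15% FBS in IMEM; Incubation: 72 h compound exposure at 37 °C after overnight plating; Dosing: 0.1% DMSO in all compound wells; Measured by: CellTiter-Glo luminescence.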
HUVEC inhibit – inhibitors of HUVEC proliferation, primary screen, cell-based, 384-well; viability, % at 10 µM (by protocol); 1.1% of 86,000 active; CellTiter-Glo luminescence, 72 h; hits give low values;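 active = viability at or below 30%; inactive = viability above 30%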;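 also: 100% = median luminescence of DMSO-only cell control wells on each plate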
ERa SRC1 pot – enhancers of ERα–SRC-1 coactivator binding, primary screen, biochemical, TR-FRET, ERα LBD, low estradiol; 1.3% of 86,000 active; coactivator binding (% of control), % at 25.6 µM; TR-FRET ERalpha-LBD/SRC-Cy5 coactivator binding, 2 h; 100 = basal binding, no effect; Estrogen receptor (Homo sapiens), P03372; AID 639, 2007; in the data active = activity above about 200%;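 also: binding measured in presence of low estradiol as agonist stimulus; 0% = peptide alone without receptor and 100% = receptor with peptide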
* = called active by the depositor; nt = no result shown; [ ] = another dose, or the depositor's remark. Sampled rows, rich in hits. Any-hit rate of the full collection: about 9.2%.

SMILES | ERa SRC1 inh | H69AR inhibit | ERb SRC1 inh | Lung fibro prol | HUVEC inhibit | ERa SRC1 pot
[N-]=[N+]=CC(=O)c1ccnc(C(=O)C=[N+]=[N-])c1 | 3.8 | 86.2 | 6.1 | 106.8 | 97.5 | 108.7
CCOc1ccc(N2C(=O)c3cccnc3C2Nc2ccc(Cl)cc2)cc1 (configuration not stated) | 5.7 | 90.1 | 2.3 | 95.8 | 80.5 | 107.2
Cc1cccc(C(=O)NNC2=C(C(=O)C(F)(F)F)CCC2)c1O | 2.5 | 25.4* | -6.1 | 65.1 | 37.1 | 63.5
COc1ccc(N(CC(=O)Nc2ccc(S(=O)(=O)N3CCCCC3)cc2)S(C)(=O)=O)cc1OC | -3.1 | 86.1 | -3.4 | 87.2 | 82.9 | 96.9
O=C(CSCc1ccc(F)cc1)NCc1ccco1 | 8.6 | 97.0 | 2.2 | 97.7 | 90.5 | 121.0
CC(=O)C1=C(C)NC(SCC(=O)c2ccc(Cl)cc2)=C(C#N)C1c1ccco1 (configuration not stated) | 5.6 | 28.7* | -111.1 | nt | 63.2 | 104.4
CC1(C)C(c2ccccn2)=[N+]([O-])C(C)(C)N1O | 3.1 | 92.2 | 3.0 | 95.6 | 97.9 | 102.3
Clc1ccc(OCc2nn3c(-c4ccco4)nnc3s2)c(Cl)c1 | 66.2*[fluorescence artefact?] | 34.4* | 49.9 | 94.3 | 102.0 | 173.1
CCn1cc(C(=O)Nc2nnc(C)s2)c(=O)c2cc(F)c(N3CCN(C(=O)c4ccco4)CC3)cc21 | 18.5 | 86.9 | 2.8 | 112.2 | 103.3 | 180.9
Cc1ccc2cc(C#N)c(N3CCCN(S(=O)(=O)c4ccccc4)CC3)nc2c1C | 39.0 | 76.6 | 54.7*[fluorescence artefact?] | 100.2 | 78.0 | 362.6*[fluorescence artefact?]
COc1cc(C(=O)N[C@H](C(=O)NC(C)C23CC4CC(CC(C4)C2)C3)C(C)C)cc(OC)c1OC (some centres not stated) | -4.9 | 41.9 | -5.3 | 47.7* | 44.4 | 95.4
COC(=O)c1ccc(NC(=O)CN2C(=O)CCC2=O)cc1 | -5.3 | 100.0 | 6.3 | 108.7 | 100.7 | 107.1
Cc1cccc(N2CCN(C(=O)C(Cc3ccccc3)n3cccc3)CC2)c1C (configuration not stated) | 28.8 | 22.7* | 38.2 | 93.0 | 94.0 | 71.2
COc1ccc(OC)c(-n2nnnc2SCC(=O)Nc2nc(C)c(C)s2)c1 | 4.3 | 20.3* | -3.5 | 96.9 | 78.5 | 117.2
CCOC(=O)CN1C(=O)C(O)(C2CCc3ccccc3C2=O)c2ccccc21 (configuration not stated) | -20.8 | 58.2 | -12.4 | 95.9 | 94.0 | 107.5
Cc1cc(N2CCCC2)nc(SCC(=O)c2ccccc2)n1 | -4.6 | 74.5 | -9.2 | 96.3 | 100.6 | 92.0
CCOC(=O)CSc1nc2cc(C(=O)OC)ccc2c(=O)n1CCN1CCOCC1 | 7.0 | 88.2 | 3.5 | 104.4 | 87.7 | 107.2
CCCNc1nc(N2CCOCC2)nc(N2CCOCC2)n1 | -2.2 | 102.0 | 54.8* | 95.2 | 103.5 | 132.9
N#Cc1c(NC(=O)CSc2ncccn2)oc(-c2ccccc2)c1-c1ccccc1 | 59.9* | 105.5 | 45.3 | 93.3 | 82.9 | 59.6
Cn1c(SCC(=O)Nc2ccc3c(c2)oc2ccccc23)nnc1-c1ccccc1 | 51.5* | 74.7 | 30.9 | 97.5 | 48.8 | 250.6*[fluorescence artefact?]
Cc1cccc(N2CCN(C(=O)c3cn(C)c(=O)c4c3c3ccccc3n4C)CC2)c1C | -5.3 | 31.4* | -11.2 | 85.0 | 36.4 | 59.4
Cc1cccc(N2CCN(C(=O)c3ccncc3)CC2)c1C | -4.5 | 21.4* | -6.7 | 81.5 | 65.5 | 122.2
O=C(Cn1c(SCC(=O)N2CCc3ccccc3C2)nc2ccccc21)NC1CCCC1 | -1.7 | 100.2 | -6.0 | 94.1 | 79.3 | 100.9
Cc1occc1C(=O)NCCCCNC(=O)c1ccoc1C | -5.6 | 94.6 | -7.4 | 105.2 | 102.4 | 132.2
COc1ccc(S(=O)(=O)N2CCCN(CC(=O)Nc3ccc(OC)c(Cl)c3)CC2)cc1 | 4.3 | 2.1* | 5.8 | 103.1 | 97.7 | 100.9
SMILES | ERa SRC1 inh | H69AR inhibit | ERb SRC1 inh | Lung fibro prol | HUVEC inhibit | ERa SRC1 pot
FC(F)(F)C(Oc1nc(Nc2ccc(Cl)cc2)nc(N2CCOCC2)n1)C(F)(F)F | -17.2 | 100.6 | -16.5 | 95.8 | 86.3 | 95.9
Cc1c(NC(=O)c2cc3nc(-c4ccccc4)cc(C)n3n2)c(=O)n(-c2ccccc2)n1C | -9.1 | 85.7 | -0.4 | 94.5 | 92.9 | 150.5
COC(=O)c1nnn(-c2nonc2N)c1CN1CCc2ccccc21 | -5.4 | 27.6* | 0.4 | 99.7 | 64.1 | 120.0
Cc1ccc(C2=N/C(=C\c3cccs3)C(=O)N2Nc2ccccc2)cc1 | -2.8 | 99.0 | -6.4 | 95.2 | 92.5 | 119.5
CC1CCN(C(=O)CSc2ccc3nnc(-c4ccc(F)cc4)n3n2)CC1 | -1.4 | 76.3 | -4.4 | 105.6 | 102.9 | 106.2
CCc1nc2oc3cc(OC)ccc3c(=O)c2c(=O)n1Cc1ccco1 | 37.3 | 81.9 | 58.6* | 98.8 | 104.9 | 78.2
CCc1nc(Nc2ccc(N3CCN(C(C)=O)CC3)cc2)c2oc3ccccc3c2n1 | 32.7 | 43.2 | 60.6*[fluorescence artefact?] | 99.6 | 53.9 | 54.0
Cc1c(NC(=O)c2cc3nc(-c4ccc(Br)cc4)cc(C(F)(F)F)n3n2)c(=O)n(-c2ccccc2)n1C | 5.3 | 0.6* | 13.8 | 46.2* | 103.3 | 103.3
O=C(Nc1ccc(CN2CCOCC2)cc1)c1ccc(-c2cc(Cl)ccc2Cl)o1 | -14.0 | 20.9* | -4.3 | 92.9 | 40.5 | 135.2
CCCCCCn1c(N2CCN(c3ccccc3)CC2)nc2c1c(=O)n(C)c(=O)n2C | -3.8 | 68.6 | 1.0 | 89.8 | 22.9* | 96.5
CC(=O)Nc1ccc(-c2nnc(SCC(=O)n3c4c(c5ccccc53)CCCC4)n2C)cc1 | -24.1 | 35.2* | -14.6 | 99.9 | 93.2 | 256.2*
CCSc1nc(N)c(C#N)c(-c2ccccc2Cl)c1C#N | 8.1 | 37.2* | 26.8 | 98.8 | 99.7 | 124.8
CCC(C)(C)n1nnnc1C(c1ccc(O)c(OC)c1)N1CCc2ccccc2C1 (configuration not stated) | 12.4 | 34.1* | 5.0 | 86.7 | 93.6 | 50.7
COC(=O)c1cn(NC(=O)c2cccnc2)c(=O)c2ccccc12 | -1.9 | 98.3 | -4.8 | 106.8 | 108.3 | 108.3
COC(=O)c1ccccc1NC(=O)C1CC(=O)N(C2CCCCC2)C1 (configuration not stated) | -9.0 | 93.4 | -12.8 | 103.0 | 105.5 | 131.2
COc1ccccc1-c1nn2c(-c3ccc(C(C)(C)C)cc3)nnc2s1 | 43.8 | 94.4 | 42.3 | 95.3 | 25.3* | 241.1*
Cc1cc(C(=O)CSc2nnnn2-c2ccccc2)c(C)n1CCc1ccccc1 | 4.4 | 18.6* | -0.3 | 84.2 | 60.0 | 110.9
